# From PubChem
# GPR7 antag: human neuropeptides B/W receptor 1 antagonism | inhibition, % at 4.4 µM | P48145 | 290,000 tested, 1.1% active | GPR7-expressing cells, fluorescence antagonist assay | AID 1861; in the data active = inhibition above about 16%, passing the limit was not always enough;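 also: cells stimulated with the agonist NPW; 0% = agonist with vehicle and 100% = vehicle without agonist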
# OX1R antag-1: blocks the human orexin 1 receptor; O43613; CHO/OX1R cells, Fluo-8 calcium fluorescence, orexin A; inhibition, % at 5 µM; 330,000 tested, 0.43% active; AID 434989;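 active = inhibition above its plate's threshold, mean inhibition of all tested compounds on the plate plus 3 SD, cut at about 37% in these data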;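 also: 0% = orexin A challenge wells and 100% = SB-334867-A antagonist wells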
# Target sequence (O43613 whole entry, looked up): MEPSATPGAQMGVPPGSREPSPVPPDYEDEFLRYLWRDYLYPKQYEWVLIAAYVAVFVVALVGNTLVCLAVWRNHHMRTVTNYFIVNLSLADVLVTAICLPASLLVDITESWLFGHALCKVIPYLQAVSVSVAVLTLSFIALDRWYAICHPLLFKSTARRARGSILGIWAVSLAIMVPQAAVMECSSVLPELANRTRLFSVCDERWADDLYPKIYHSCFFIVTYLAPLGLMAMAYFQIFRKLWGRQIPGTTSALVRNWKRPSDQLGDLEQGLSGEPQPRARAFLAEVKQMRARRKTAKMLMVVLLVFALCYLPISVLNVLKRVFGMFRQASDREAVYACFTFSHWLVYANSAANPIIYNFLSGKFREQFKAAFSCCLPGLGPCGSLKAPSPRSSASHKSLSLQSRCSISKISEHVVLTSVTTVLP
# TAAR1 antagonist: human TAAR1 antagonism; inhibition, % at 3 µM; AID 624466; Q96RJ0; 360,000 tested, 1.5% active; CHO RD-HGA16 TAAR1, Fluo-8 calcium fluorescence, antagonist;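 active = inhibition above a per-plate cutoff, the mean inhibition of test compounds on that plate plus 3 SD, cut at about 49% in these data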;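 also: 0% = DMSO plus EC80 beta-PEA response and 100% = DMSO alone without agonist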
#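 test system = CHO RD-HGA16 cells bearing hTAAR1 | replication = singlicate | controls = DMSO-only wells and EC80 β-PEA-stimulated wells | reagent = EC80 β-phenethylamine stimulus | read-out basis = percent inhibition of PEA-evoked calcium signal, max/basal emission ratio | schedule = seeding 17-24 h prior, 75-min 37 °C, 30-min RT dye loading | signal = kinetic Fluo-8 calcium fluorescence measurement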
# CHO parental Ca: counter-screen for OX1R antagonists: effect in parental CHO cells | parental CHO-K1, ATP-induced calcium, Fluo-8 fluorescence | AID 463079 | 330,000 tested, 0.63% active | inhibition, % at 5.6 µM;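 active = inhibition above that plate's mean sample inhibition plus 3 SD, cut at about 26% in these data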;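 also: 0% = ATP-challenged DMSO wells and 100% = DMSO wells without ATP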
#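 Material: Parental CHO cells | Reagent: ATP | Compound dosing: Single nominal dose of 5.6 µM per compound | Detection: Intracellular calcium via Fluo-8 no-wash fluorescent dye | Read-out: % inhibition of ATP-induced calcium mobilization | Benchmarks: Low control ATP plus DMSO, high control DMSO only | Replicates: Singlicate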
# TAAR1 agonist: human TAAR1 agonism. Q96RJ0. CHO RD-HGA16 TAAR1, Fluo-8 calcium fluorescence; vehicle wells 0%, saturating PEA agonist 100%. activation, % at 3 µM. 360,000 tested, 0.99% active. AID 624467;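 active = activation above the mean activation of all test compounds in the run plus 3 SD, cut at about 38% in these data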
#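 test system = CHO RD-HGA16 cells carrying human TAAR1 plus Gα16 | schedule = 17-24 h seeding, 75 min 37 °C dye, 30 min RT | compound dosing = 3 µM single concentration | control set = DMSO and PEA EC100 | replicates = n 1 | signal = Fluo-8 fluorescence, 5 s baseline then 140 s kinetic read | measure = percent activation vs PEA EC100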
# OX1R antag-2: blocks the human orexin 1 receptor | O43613 | OX1R-expressing cells, FRET antagonist read-out | inhibition, % at 6.6 µM | 330,000 tested, 1.8% active | AID 485270; in the data active = inhibition mostly above about 38%, no sharp cut-off; inactive = mostly below about 40%;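 also: 0% = agonist challenge alone and 100% = reference antagonist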
# * = called active by the depositor; · = no result shown. Rows were chosen to be rich in hits. Some 4.5% of all compounds tested hit in one or more screens of this group.
SMILES,GPR7 antag,OX1R antag-1,TAAR1 antagonist,CHO parental Ca,TAAR1 agonist,OX1R antag-2
COc1ccc(N(CC(=O)NCc2ccco2)S(=O)(=O)c2ccc(C)cc2)cc1,4,-31,·,-22,·,14
CC(C)CC1C(=O)N(Cc2cn(CCC3OCCO3)nn2)CCS(=O)(=O)N1Cc1ccc(-c2ccc(F)cc2)cc1 (stereo unspecified),·,·,54*,·,9,·
COCCCNC(=O)CCCn1c(=O)c2ccccc2n(CC(=O)Nc2c(C)cc(C)cc2C)c1=O,-13,-20,-7,-11,2,21
COc1ccc(N/C=C2\CCc3ccccc3C2=O)cc1,19,-34,12,3,9,39*
CN1C(=S)N(c2cccnc2)C(=O)/C1=C\c1ccc(C(C)(C)C)cc1,-1,12,5,-16,8,23
Cc1ccc(S(=O)(=O)Cc2cc(F)c([N+](=O)[O-])cc2[N+](=O)[O-])cc1,30*,60*,·,57*,·,41*
C=CCc1ccc(OCCOc2ccc(/C=N/n3cnnc3)cc2OCC)c(OC)c1,-7,1,21,67*,6,25
COc1ccc(-c2ccc3c(=O)cc(-c4ccsc4)oc3c2)cn1,·,14,12,-16,4,63*
CC(=O)Nc1cccc(NC(=O)c2cccc3cccnc23)c1,6,14,10,-15,3,71*
CC(C)[C@H](NC(=O)c1ccc(Cl)cc1Cl)C(=O)NNC(=O)c1ccco1,·,-8,-21,-18,3,8
O=C(Nc1ccc([N+](=O)[O-])cc1)Nc1nc(-c2ccc(Cl)s2)cs1,-7,28,3,57*,11,28
COc1cccc(CNC(=O)[C@@H]2CCCN2C(=O)[C@@H]2CCCN2C(=O)c2cccs2)c1,·,·,12,·,0,·
CC1Cc2ccccc2N1Cc1cc(=O)n2ccsc2n1 (stereo unspecified),3,-27,0,-8,-1,37
Cc1cc2c(c(=O)n1Cc1ccccn1)C(C(C)C)C(C#N)=C(N)O2 (stereo unspecified),0,-12,6,0,2,14
O=C(Nc1ccccc1)c1ccccc1OCC(O)CN1C(=O)c2ccccc2S1(=O)=O (stereo unspecified),-3,18,65*,-5,25,25
CC(/C=N/NC(=O)c1cc(-c2ccc(C)o2)[nH]n1)=C\c1ccccc1,-9,2,18,-14,3,59*
Cc1cc2c(cc1C)C(=O)C(Br)=C(N)C2=O,·,·,-32,·,1,·
Cc1cc(NS(=O)(=O)c2ccc(NC(=O)CSc3nc4ncccc4[nH]3)cc2)nc(C)n1,-10,-4,0,-3,0,9
COc1cc(Nc2ccc(S(N)(=O)=O)cc2)c([N+](=O)[O-])nc1[N+](=O)[O-],-10,-8,0,11,-1,48*
CC(NCC(O)COC1CCC(C(C)(C)C)CC1)c1ccccc1 (stereo unspecified),13,-29,1,21,44*,6
O=C(COC(=O)c1ccc([N+](=O)[O-])s1)Nc1ccc(F)cc1,·,3,13,-2,4,42*
Nc1nc(N)c2nc(CNc3ccc(C(=O)NC(CCC(=O)O)C(=O)O)cc3)cnc2n1 (stereo unspecified),·,-6,·,-5,·,61*
CCCN(S(=O)(=O)c1ccccc1F)S(=O)(=O)c1ccccc1Br,-14,14,-4,-10,-2,68*
COc1ccc(-c2nnc(N3CCC(C)CC3)c3ccccc23)cc1,7,-6,0,0,7,9
COc1ccc2c(C)c(CCC(=O)NCCCN3CCCC3=O)c(=O)oc2c1C,-4,-5,-2,-6,0,8
SMILES,GPR7 antag,OX1R antag-1,TAAR1 antagonist,CHO parental Ca,TAAR1 agonist,OX1R antag-2
Cc1ccc(Nc2ccc([N+](=O)[O-])cn2)cc1Cl,0,·,54*,·,0,·
CC(C)CCNc1nc(N)c([N+](=O)[O-])c(N2CCCCCC2)n1,-2,-27,24,0,26,13
CC(=O)N1CCC(=NNc2ccc(S(N)(=O)=O)cc2[N+](=O)[O-])CC1,-8,2,-4,2,0,51
CCc1ccc([C@@H]2CC=C(C(=O)O)[C@H](c3ccc(Cl)cc3)N2S(=O)(=O)c2ccc(C)cc2)cc1,·,6,52*,6,9,30
c1ccc(COc2ccc(-c3cc4nc(NCCOc5ccccc5)ccn4n3)cc2)cc1,·,·,22,·,0,·
COc1ccc(Nc2ccc(N3C(=O)CC(C)C3=O)cc2[N+](=O)[O-])cc1OC (stereo unspecified),-6,-24,-11,-15,3,40*
COc1cc(C(=O)NCC(=O)NNC(=O)CN(C)S(=O)(=O)c2ccc(Cl)cc2)cc(OC)c1OC,·,-19,-13,-7,11,-1
CCOC(=O)C1=C(COC(=O)/C=C/c2ccc(OC)c(OC)c2)NC(=O)NC1C (stereo unspecified),·,-20,22,-22,11,14
COc1ccc(/C=C2\CCC(C3CCCC3)C2=O)cc1OC (stereo unspecified),-7,-57,-20,-34,0,-4
CC1(Cc2cc(Cl)ccc2C(F)(F)F)C(=O)Nc2c(Cl)cccc21 (stereo unspecified),·,·,35,·,-2,·
C/C(=N\NC(=O)c1ccc(Br)cc1)C1C(=O)c2ccccc2C1=O,1,-1,11,-2,2,55*
CC(C)CN(C(=O)COC(=O)c1ccc([N+](=O)[O-])o1)C1CCS(=O)(=O)C1 (stereo unspecified),3,-11,-4,-5,6,75*
CCC(C(=O)OCC(=O)NC(=O)c1ccccc1OC)c1ccccc1 (stereo unspecified),·,-10,-33,1,2,17
COc1cccc(CNc2ccc3[nH]c(=O)[nH]c3c2)c1OCc1ccc(F)cc1,-4,·,50*,·,7,·
Cc1ccc(N(CC(=O)NC(C)c2ccccc2)S(=O)(=O)c2c(C)noc2C)cc1 (stereo unspecified),-5,14,-28,-20,-2,52*
COc1ccc(CCNc2ccc(N3C(=O)CC(C)C3=O)cc2[N+](=O)[O-])cc1OC (stereo unspecified),-5,28,50*,54*,11,59
COCCn1c(SCC(=O)c2c(N)n(C3CC3)c(=O)[nH]c2=O)nnc1-c1ccc(Cl)cc1,·,-1,12,-8,0,2
O=C(N/N=C\c1cn[nH]c1-c1ccccc1)c1ccc([N+](=O)[O-])cc1,7,-9,-3,-14,2,36
O=C(Cc1sc(-c2ccccc2Cl)nc1-c1ccccc1)Nc1ccc(F)cc1,-5,-22,-16,-3,2,4
Cc1cn([C@H]2C[C@H](O)[C@@H](CCC(=O)NCc3ccccc3)O2)c(=O)[nH]c1=O,·,·,-1,·,2,·
COc1ccc(CCNC(=O)c2cc3c(=O)n4ccccc4nc3n(C3CCCCC3)c2=N)cc1OC,6,-26,-13,-16,0,26
CCN(CC)C(=O)c1ccc2nc3ccccc3nc2c1,-6,-15,-4,-6,5,65*
